Values after ≈ are worked out from the molar mass of the structure shown. Active and inactive are the calls of the source. The rule behind the calls is not given here. Square brackets hold non-standard residues; d marks the D form. Peptide text beside a SMILES is read from it. Orn = NCCC[C@H](N)C(=O)O
How the values were obtained:
Bacillus subtilis [1] = assay: Antimicrobial activity against Bacillus subtilis at 32 ug/mL; type: functional
[2] = system: Staphylococcus epidermidis; assay: Antimicrobial activity against Staphylococcus epidermidis at 32 ug/mL; type: functional, organism-based
Enterococcus faecalis [3] = assay: Antimicrobial activity against Enterococcus faecalis at 32 ug/mL; type: functional, organism-based
[4] = Toxicity assessed as hemolytic activity in human RBC; type: cell-based; conditions: erythrocyte
Procedure, shortened: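 Peptide stocks were serially diluted 2-fold in water, then mixed with fresh human erythrocytes diluted 100-fold in PBS pH 7.4. Incubated overnight at room temperature and inspected visually for lysis. MHC was taken as the lowest concentration lysing half of the cells.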

Escherichia coli [5] = assay: Antimicrobial activity against Escherichia coli at 32 ug/mL; type: functional, organism-based
[6] = Ratio of MHC for human RBC to MIC for Bacillus subtilis; type: functional
Bacillus subtilis [7] = assay: Antimicrobial activity against Bacillus subtilis; type: functional
Procedure, shortened: (§1)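 Microtiter broth assay. Peptide stock in 30% DMSO/water, neutralized with sodium phosphate pH 7.0, added to a 1000-fold diluted overnight bacterial culture (1:5 into final volume). Incubated 7 h at 37 °C. Growth scored visually.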

Escherichia coli [8] = assay: Antimicrobial activity against Escherichia coli; type: functional; procedure, shortened: as §1
[9] = system: Staphylococcus epidermidis; assay: Antimicrobial activity against Staphylococcus epidermidis; type: functional; procedure, shortened: as §1
Enterococcus faecalis [10] = assay: Antimicrobial activity against Enterococcus faecalis; type: functional; procedure, shortened: as §1

SMILES	MIC (Bacillus subtilis [1]) [µg/mL]	Activity [2]	Activity (Enterococcus faecalis [3])	Activity [4] [µg/mL]	Activity (Escherichia coli [5])	Ratio [6]	MIC (Bacillus subtilis [7]) [µg/mL]	MIC (Escherichia coli [8]) [µg/mL]	Activity (Bacillus subtilis [1])	MIC [9] [µg/mL]	MIC (Enterococcus faecalis [10]) [µg/mL]
CCCNC(=O)C[C@H]1NC(=O)[C@@H](CCCNC(=N)N)NC(=O)[C@H](Cc2ccccc2)NC(=O)[C@@H]2CCCN2C(=O)[C@@H](Cc2ccccc2)NC(=O)[C@@H]2CCCN2C(=O)[C@H](CCCN)NC(=O)[C@H](C(C)C)NC(=O)[C@H](Cc2ccc(O)cc2)NC(=O)[C@@H](C)NC1=O	0.5 (≈ 0.4 µM)	inactive	inactive	514	inactive	1024	–	–	–	–	–
CCCNC(=O)C[C@@H]1NC(=O)[C@@H](CCCNC(=N)N)NC(=O)[C@H](Cc2ccccc2)NC(=O)[C@@H]2CCCN2C(=O)[C@@H](Cc2ccccc2)NC(=O)[C@@H](CC(N)=O)NC(=O)[C@H](CCCN)NC(=O)[C@H](C(C)C)NC(=O)[C@H](Cc2ccc(O)cc2)NC(=O)[C@@H](CC(C)C)NC1=O	–	–	–	–	–	–	8 (≈ 6.12 µM)	32 (≈ 24.5 µM)	–	–	–
CCCNC(=O)C[C@@H]1NC(=O)[C@@H](CCCNC(=N)N)NC(=O)[C@H](Cc2ccccc2)NC(=O)[C@@H]2CCCN2C(=O)[C@@H](Cc2ccccc2)NC(=O)[C@H](Cc2ccc(F)cc2)NC(=O)[C@H](CCCN)NC(=O)[C@H](C(C)C)NC(=O)[C@H](Cc2ccc(O)cc2)NC(=O)CNC1=O [listing 1 of 2 here]	–	–	–	16	–	–	–	–	–	–	–
CCCNC(=O)C[C@@H]1NC(=O)[C@@H](CCCCN)NC(=O)[C@H](Cc2ccccc2)NC(=O)[C@@H]2CCCN2C(=O)[C@@H](Cc2ccccc2)NC(=O)[C@@H]2CCCN2C(=O)[C@H](CCCN)NC(=O)[C@H](C(C)C)NC(=O)[C@H](Cc2ccc(O)cc2)NC(=O)[C@H](Cc2ccc(F)cc2)NC1=O	–	inactive	inactive	–	inactive	–	> 32	32 (≈ 24.3 µM)	inactive	–	–
CCCNC(=O)C[C@@H]1NC(=O)[C@@H](Cc2ccccc2)NC(=O)[C@H](Cc2ccccc2)NC(=O)[C@@H]2CCCN2C(=O)[C@@H](Cc2ccccc2)NC(=O)CNC(=O)[C@H](CCCN)NC(=O)[C@H](C(C)C)NC(=O)[C@H](Cc2ccc(O)cc2)NC(=O)[C@H](CCCCN)NC1=O	–	–	–	64	inactive	8	8 (≈ 6.37 µM)	–	–	16 (≈ 12.7 µM)	32 (≈ 25.5 µM)
CC(C)C[C@@H]1NC(=O)[C@H](CCCN)NC(=O)[C@H](C(C)C)NC(=O)[C@H](Cc2ccc(O)cc2)NC(=O)[C@H](CCC(N)=O)NC(=O)[C@H](CC(N)=O)NC(=O)[C@@H](Cc2ccccc2)NC(=O)[C@H](Cc2ccccc2)NC(=O)[C@@H]2CCCN2C(=O)[C@@H](Cc2ccccc2)NC1=O [TYROCIDINE A] (cyclo(F[dF]NQYV[Orn]L[dF]P))	–	–	–	2	–	2	1 (≈ 0.787 µM)	8 (≈ 6.3 µM)	–	1 (≈ 0.787 µM)	1 (≈ 0.787 µM)
CCCNC(=O)C[C@@H]1NC(=O)[C@@H](CCCNC(=N)N)NC(=O)[C@H](Cc2ccccc2)NC(=O)[C@@H]2CCCN2C(=O)[C@@H](Cc2ccccc2)NC(=O)[C@H](Cc2ccc(F)cc2)NC(=O)[C@H](CCCN)NC(=O)[C@H](C(C)C)NC(=O)[C@H](Cc2ccc(O)cc2)NC(=O)[C@H](CO)NC1=O	–	–	–	16	–	8	2 (≈ 1.5 µM)	16 (≈ 12 µM)	–	2 (≈ 1.5 µM)	8 (≈ 6 µM)
CCCNC(=O)C[C@@H]1NC(=O)[C@@H](CCCNC(=N)N)NC(=O)[C@H](Cc2ccccc2)NC(=O)[C@@H]2CCCN2C(=O)[C@@H](Cc2ccccc2)NC(=O)[C@@H](CC(C)C)NC(=O)[C@H](CCCN)NC(=O)[C@H](C(C)C)NC(=O)[C@H](Cc2ccc(O)cc2)NC(=O)[C@H](CCCCN)NC1=O	–	–	–	128	–	16	8 (≈ 6.05 µM)	32 (≈ 24.2 µM)	–	8 (≈ 6.05 µM)	16 (≈ 12.1 µM)
CCCNC(=O)C[C@H]1NC(=O)[C@@H](CCCNC(=N)N)NC(=O)[C@H](Cc2ccccc2)NC(=O)[C@@H]2CCCN2C(=O)[C@@H](Cc2ccccc2)NC(=O)[C@H](Cc2ccc(F)cc2)NC(=O)[C@H](CCCN)NC(=O)[C@H](C(C)C)NC(=O)[C@H](Cc2ccc(O)cc2)NC(=O)CNC1=O	–	–	–	–	–	8	–	–	–	–	–
CCCNC(=O)C[C@@H]1NC(=O)[C@@H](CCCNC(=N)N)NC(=O)[C@H](Cc2ccccc2)NC(=O)[C@@H]2CCCN2C(=O)[C@@H](Cc2ccccc2)NC(=O)[C@@H]2CCCN2C(=O)[C@H](CCCN)NC(=O)[C@H](C(C)C)NC(=O)[C@H](Cc2ccc(O)cc2)NC(=O)[C@@H](C)NC1=O	–	inactive	inactive	–	inactive	–	> 32	32 (≈ 25.6 µM)	inactive	–	–
CCCNC(=O)C[C@@H]1NC(=O)[C@@H](CCCNC(=N)N)NC(=O)[C@H](Cc2ccccc2)NC(=O)[C@@H]2CCCN2C(=O)[C@@H](Cc2ccccc2)NC(=O)[C@H](Cc2ccc(F)cc2)NC(=O)[C@H](CCCN)NC(=O)[C@H](C(C)C)NC(=O)[C@H](Cc2ccc(O)cc2)NC(=O)CNC1=O [listing 2 of 2 here]	–	–	–	–	–	–	1 (≈ 0.768 µM)	4 (≈ 3.07 µM)	–	1 (≈ 0.768 µM)	2 (≈ 1.54 µM)
CCCNC(=O)C[C@H]1NC(=O)[C@@H](CCCCN)NC(=O)[C@H](Cc2ccccc2)NC(=O)[C@@H]2CCCN2C(=O)[C@@H](Cc2ccccc2)NC(=O)[C@H](Cc2ccc(O)cc2)NC(=O)[C@H](CCCN)NC(=O)[C@H](C(C)C)NC(=O)[C@H](Cc2ccc(O)cc2)NC(=O)[C@H](CCCCN)NC1=O	–	–	–	64	–	32	2 (≈ 1.49 µM)	16 (≈ 11.9 µM)	–	4 (≈ 2.98 µM)	16 (≈ 11.9 µM)
CCCNC(=O)C[C@@H]1NC(=O)[C@@H](Cc2ccccc2)NC(=O)[C@H](Cc2ccccc2)NC(=O)[C@@H]2CCCN2C(=O)[C@@H](Cc2ccccc2)NC(=O)CN(C)C(=O)[C@H](CCCN)NC(=O)[C@H](C(C)C)NC(=O)[C@H](Cc2ccc(O)cc2)NC(=O)[C@@H](Cc2ccccc2)NC1=O	–	–	–	–	–	–	32 (≈ 24.8 µM)	32 (≈ 24.8 µM)	–	–	–
CCCNC(=O)C[C@@H]1NC(=O)[C@@H](CCCNC(=N)N)NC(=O)[C@H](Cc2ccccc2)NC(=O)[C@@H]2CCCN2C(=O)[C@@H](Cc2ccccc2)NC(=O)[C@H](Cc2ccc(F)cc2)NC(=O)[C@H](CCCN)NC(=O)[C@H](C(C)C)NC(=O)[C@H](Cc2ccc(O)cc2)NC(=O)[C@H](CCCNC(=N)N)NC1=O	–	–	–	8	–	4	1 (≈ 0.713 µM)	8 (≈ 5.71 µM)	–	4 (≈ 2.85 µM)	8 (≈ 5.71 µM)
CCCNC(=O)C[C@H]1NC(=O)[C@@H](CCCCN)NC(=O)[C@H](Cc2ccccc2)NC(=O)[C@@H]2CCCN2C(=O)[C@@H](Cc2ccccc2)NC(=O)[C@@H]2CCCN2C(=O)[C@H](CCCN)NC(=O)[C@H](C(C)C)NC(=O)[C@H](Cc2ccc(O)cc2)NC(=O)[C@H](Cc2ccc(F)cc2)NC1=O	–	–	–	128	–	32	4 (≈ 3.04 µM)	32 (≈ 24.3 µM)	–	32 (≈ 24.3 µM)	8 (≈ 6.09 µM)
CCCNC(=O)C[C@@H]1NC(=O)[C@@H](CCCCN)NC(=O)[C@H](Cc2ccccc2)NC(=O)[C@@H]2CCCN2C(=O)[C@@H](Cc2ccccc2)NC(=O)[C@H](Cc2ccc(O)cc2)NC(=O)[C@H](CCCN)NC(=O)[C@H](C(C)C)NC(=O)[C@H](Cc2ccc(O)cc2)NC(=O)[C@H](CCCCN)NC1=O	–	–	–	128	–	32	4 (≈ 2.98 µM)	32 (≈ 23.8 µM)	–	4 (≈ 2.98 µM)	16 (≈ 11.9 µM)
